Molecules are shown by their SMILES.

The nature of this series: Toxicity liver stage against HepG2, at 10uM. The class given is cell-based. Set-up: test concentration 10 uM, cell line HepG2-A16-CD81EGFP. The following applies: human, HepG2-A16-CD81EGFP cells; read-out: INHIBITION
The gist of the method: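 Uninfected HepG2-A16-CD81EGFP cells, 3 × 10^3 per well, 1536-well, plated on prespotted compound at 10 μM final, parasite-free screening media added to match infected plates; puromycin 10 μM positive, DMSO 0.5% negative; run in parallel with 48 h PbLuc assay at 37 °C, 5% CO2; viability by CellTiter-Glo luminescence, normalized to controls.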
For `CC(c1nccs1)N(C)C(=O)c1cc(CN(C)Cc2ccccc2)on1` (stereo not given), the cytotoxicity at 10 µM is 12.2%.
The value for `CSCC[C@H](N)C(=O)NCc1cc2n(n1)CCCN(C1CCCCC1)C2` was -15.3%; that for `O=C(NCc1cccc(F)c1)c1cccc(C(=O)N2CCCC2)n1` was 5.79%.
Take `O=C([C@H]1CC[C@@H]2[C@@H](CCN2Cc2nccs2)O1)N1CCOCC1`: the cytotoxicity at 10 µM is -0.891%.
As for `Cc1cc(C(=O)N2CCCCC2C)ccc1NC(=O)N1CCOCC1` (stereo not given), the figure is 7.02%; as for `CN1N=C(C(=O)N2CCN(c3ncccc3Cl)CC2)CCC1=O`, 0.0793%.
On to `O=S(=O)(c1cccnc1)N1CCN(CC(O)c2ccccc2)CC1` (stereo not given), for which the cytotoxicity at 10 µM was 0.871%.
Consider `CN(Cc1ccsc1)C(=O)Nc1ccc(N(C)C)nc1`, for which the cytotoxicity at 10 µM is -3.08%.
Turning to `COc1ccc(N2CCN(Cc3nc(CSC)no3)CC2=O)cc1`, the cytotoxicity at 10 µM is 1.44%.
`Cc1ccccc1CN(CCN(C)C)Cc1ccccc1C(=O)O`: the cytotoxicity at 10 µM was -1.97%.
On to `CCOc1c(F)cccc1C(=O)N(c1cccnc1)C(C)C`, for which the cytotoxicity at 10 µM is 1.52%.
Take `COCC(c1ccccn1)N(C)C(=O)c1cc(-c2cccn2C)n[nH]1` (stereo not given): the cytotoxicity at 10 µM was -3.39%.
Regarding `COc1nn(C)c2c1CCCN(S(=O)(=O)c1cccs1)C2`, the cytotoxicity at 10 µM was -112%.
Regarding `CC(C)c1nccn1CCCNC(=O)c1ccc(-c2cn[nH]c2)nc1`, the cytotoxicity at 10 µM was -5.84%.
The value for `CN1CCC(N(Cc2ccco2)S(=O)(=O)c2ccc(Cl)cc2)CC1` was -1.1%; that for `Cc1ccc(C(C(=O)NCc2cc(C)[nH]n2)N(C)C)cc1` (stereo not given) was -0.671%.
In the case of `OC(COCc1ccccc1)CN1CCC(Cn2cccn2)CC1` (stereo not given), the cytotoxicity at 10 µM was -1.49%.
As for `CC(=O)N1CCCC(C(=O)NCCc2ccc(F)c(Br)c2)C1` (stereo not given), the figure is 4.64%; as for `O=C(NC[C@]12COC[C@H]1CN(CC1CCOCC1)C2)c1ccccc1`, -5.15%.
Consider `CNC(=O)CN1CCC(CN(C)Cc2ccncc2Cl)CC1`, for which the cytotoxicity at 10 µM is -2.87%.
On to `CNC(=O)C1(C)CN(c2nnc(C)c3ccccc23)CCO1` (stereo not given), for which the cytotoxicity at 10 µM is -1.61%.
For `CCN1CC2(CC1=O)CN(C(=O)NC(C)C)CCN(S(C)(=O)=O)C2` (stereo not given), the cytotoxicity at 10 µM is -3.67%.
Consider `COc1ccc(OC)c(C(O)CN2CCC(N3CCC(C)CC3)CC2)c1` (stereo not given), for which the cytotoxicity at 10 µM was -25.5%.
The value for `CN1CC2(CCN(C(=O)C3CCC3)CC2)COc2ccccc2S1(=O)=O` was 10.2%; that for `N#Cc1cccc(CN2CCCC2Cn2cccn2)c1` (stereo not given) was -2.78%.
As for `Cc1nonc1NC(=O)C1SCCc2sccc21` (stereo not given), the figure is -2.82%.
For `CNC(=O)c1ccc(OC)c(NCc2ncc(-c3cccs3)o2)c1`, the cytotoxicity at 10 µM worked out at 14%.
Turning to `O=S(=O)(c1cccs1)N1CC[C@H]2[C@H]1CCN2c1ncccn1`, the cytotoxicity at 10 µM was -0.861%.
As for `Cc1ncoc1C(=O)N1C[C@H]2CCC[C@@]2(COCc2cccnc2)C1`, the cytotoxicity at 10 µM was determined as 4.53%.
As for `O=C(NCCO)c1cc(-c2ccc3c(c2)CCO3)n[nH]1`, the cytotoxicity at 10 µM is -11.9%.
Regarding `COc1ccc2c(c1)OCC(CNC(=O)c1cnc(O)cn1)C2` (stereo not given), the cytotoxicity at 10 µM was -1.09%.
In the case of `O=C(CCc1ccc(=O)[nH]n1)N1CCCC(COc2ccc(F)cc2)C1` (stereo not given), the cytotoxicity at 10 µM came to 1.9%.
As for `CCc1nc(CN2CCCN(C(=O)COC)CC2)cs1`, the cytotoxicity at 10 µM was -18.9%.
Take `CC(C)C(=O)N1CCCN(C(=O)NC2CCc3ccccc3C2)CC1` (stereo not given): the cytotoxicity at 10 µM is -7.33%.
With `CSCc1cc(F)ccc1CNC(=O)N1CCC(CO)CC1`, the cytotoxicity at 10 µM is 1.82%.
For `Cn1cc(CN2CCC(F)(F)C3(CCN(c4ccccn4)C3)C2)cn1` (stereo not given), the cytotoxicity at 10 µM was -0.434%.
As for `CCS(=O)(=O)NCC(=O)N1CC2(CCCC2)c2c(F)cccc21`, the cytotoxicity at 10 µM was found to be 1.56%.
The value for `Cc1csc(CCCNC(=O)[C@H]2CNC[C@@H](C(=O)N3CCCC3)C2)n1` was -15.9%; that for `Cc1cc(C(=O)N2C[C@@H]3COC[C@]3(COCc3cccnc3)C2)no1` was -16.1%.
Consider `CC(C)c1nnc2n1CC(CNC/C=C/c1ccccc1)CC2` (stereo not given), for which the cytotoxicity at 10 µM was determined as 3.76%.
As for `COc1cccc(OCC(=O)NS(=O)(=O)c2cc(F)ccc2F)c1`, the cytotoxicity at 10 µM worked out at 7.53%.
In the case of `Cc1ccc(-n2nnc(CC(=O)N3CCOCC3)c2C)cc1`, the cytotoxicity at 10 µM is -12.9%.
On to `O=C(C1CCCC1)N1C[C@@H]2CCN(c3cccnc3)C[C@@H]2C1`, for which the cytotoxicity at 10 µM was -78.4%.
Turning to `CN(C)c1nc2c(c(N3CCc4c(c(CO)nn4C)C3)n1)CCNC2`, the cytotoxicity at 10 µM was -5.72%.
As for `COc1ccccc1OC1(C(=O)O)CCN(c2ncnc(C)c2C)CC1`, the figure is -11.2%; as for `CC1CCCCN1CCNC(=O)c1ccccc1N1CCOCC1` (stereo not given), -4.14%; as for `Cc1nc(C(=O)N2CCC(c3nnc(Cn4ccnc4)n3C)CC2)cs1`, -127%.
`CC(C)(C)NC(=O)CNC(=O)Nc1cc(-c2ccccc2)ns1`: the cytotoxicity at 10 µM turned out to be 16.6%.
The value for `Cc1ccccc1CN1CCC[C@H]1c1nc(-c2cncnc2N)no1` was -0.921%; that for `COc1ccc(CNC(=O)N2CCN(C)[C@@H]3CS(=O)(=O)C[C@@H]32)cc1` was 8.64%.
As for `Cc1cc(CN(C)C2CCCN(c3cccnn3)C2)on1` (stereo not given), the figure is 16%; as for `Cc1nc(CN2C[C@@H]3CN(C(=O)c4cccn4C)C[C@@H]3C2)cs1`, 0.346%.
For the compound `COc1cccc(COCC(=O)N2CCCC(n3cncn3)C2)c1` (stereo not given), the cytotoxicity at 10 µM was -21.1%.
The value for `O=C1NCCO[C@H]2CN(C(=O)CCc3ccc(Cl)cc3)CC[C@@H]12` was 11.1%; that for `Cn1cc(Br)c(C(=O)NCCCn2cc(Br)cn2)n1` was -6.4%; that for `Cc1cc(CN(C)C(=O)NCc2ccco2)no1` was 1.58%.
In the case of `CN(C)CCn1c([C@@H]2CCCO2)cc2cccnc21`, the cytotoxicity at 10 µM was -25.4%.
On to `Cc1ccnc(NC(=O)c2ccc(Br)o2)c1`, for which the cytotoxicity at 10 µM was -10.5%.
As to `CCC(NC(=O)C1CCN(S(C)(=O)=O)CC1)c1ccc(C)cc1C` (stereo not given), the cytotoxicity at 10 µM is -10.6%.
For the compound `O=C(CN1CCN(c2ccccc2F)CC1)Nc1ccc(Cl)cn1`, the cytotoxicity at 10 µM is 4.04%.
On to `CCc1nc(C2CCCN2CC(=O)Nc2nncs2)no1` (stereo not given), for which the cytotoxicity at 10 µM is -9.47%.
For the compound `Cc1nc(O)c2c(n1)CCN(Cc1cc(C)sc1C)CC2`, the cytotoxicity at 10 µM is -9%.
As to `Cc1cnn(CC2CCCN2C(=O)Cc2n[nH]c3ccccc23)c1` (stereo not given), the cytotoxicity at 10 µM was -9.16%.
Regarding `CC(C)CCC(=O)NC(C#N)CC(C)C` (stereo not given), the cytotoxicity at 10 µM was found to be 2.53%.
Regarding `CCC(NC(N)=O)c1ccccc1OCC(=O)N1CCCC1` (stereo not given), the cytotoxicity at 10 µM was -8.29%.
Turning to `O=C(Cn1cccnc1=O)NCCc1ccc2c(c1)OCCO2`, the cytotoxicity at 10 µM is 4.96%.
Consider `O=C(c1cc(Cl)c2c(c1)OCO2)N1CCCC(n2cncn2)C1` (stereo not given), for which the cytotoxicity at 10 µM was -8.75%.
Consider `O=C(Nc1cccc(Cn2cccn2)c1)N1CCCC(N2CCCC2)C1` (stereo not given), for which the cytotoxicity at 10 µM came to 4.13%.
As to `O[C@@H]1C[C@H]2CN(Cc3ccccc3)[C@H](Cc3ccccc3)CN2C1`, the cytotoxicity at 10 µM is -0.658%.
`c1cnc(-c2nc(CN3CCOC(Cn4cncn4)C3)cs2)nc1` (stereo not given): the cytotoxicity at 10 µM was -15.2%.
In the case of `COC(=O)N1CCCC(C(=O)NCc2cc3cccc(OC)c3o2)C1` (stereo not given), the cytotoxicity at 10 µM is -7.72%.
Turning to `CN(Cc1ccsc1)Cc1ccc(C2CCCCO2)o1` (stereo not given), the cytotoxicity at 10 µM is -2.11%.
Consider `CCCc1noc(CCC(=O)N2CCCC2c2noc(C3CC3)n2)n1` (stereo not given), for which the cytotoxicity at 10 µM was -9.98%.
The value for `CCN1Cc2c(C(=O)NC(C)C(C)C)ncn2-c2ccccc2S1(=O)=O` (stereo not given) was -66.3%; that for `COc1ccccc1C(C)N(C)Cc1nc2c(cnn2C)c(=O)[nH]1` (stereo not given) was -9.1%.
As for `CS(=O)(=O)CCc1ncnn1-c1ccc(F)c(Cl)c1`, the cytotoxicity at 10 µM is -4.56%.
Turning to `CCC1=N[C@@]2(CC[C@@H]3CN(C(=O)NC(C)C)C[C@@H]32)C(=O)N1C`, the cytotoxicity at 10 µM is -18%.
On to `Cc1ccc(C(=O)N2C[C@@H](N3CCN(C)CC3)[C@H]3OCCC[C@H]32)cn1`, for which the cytotoxicity at 10 µM was -113%.
Consider `COCc1c(C(=O)O)nnn1Cc1cccc(C(F)(F)F)c1`, for which the cytotoxicity at 10 µM came to 2.17%.
Consider `CCCNC(=O)CCNC(=O)c1sc2ccc(F)cc2c1C`, for which the cytotoxicity at 10 µM came to 3.33%.
`CCCc1nc(CNC(C)Cn2cccn2)cs1` (stereo not given): the cytotoxicity at 10 µM is -12.5%.
As for `CC(=O)c1cccc(OCC(=O)N(CC(C)C)C2CCN(C)CC2)c1`, the figure is -17.6%.
As for `CCn1cc(C(=O)Nc2cc(C(=O)OC)ccc2C(=O)OC)cn1`, the figure is -1.2%.
As for `c1cnc(NC[C@H]2OC[C@@H]3CCN(Cc4cccnc4)C[C@@H]32)nc1`, the figure is -3.12%; as for `CCc1ncc2c(n1)CN(CCCOc1ccc(C#N)cc1)CC2`, 16.4%; as for `CN(Cc1nccn1CC(F)(F)F)C(=O)c1cccc(C#N)c1`, 5.4%.
Take `CN(C)Cc1cncc2c1CCN(CC(=O)N(C)C)C2`: the cytotoxicity at 10 µM was -99.4%.
Take `Cn1cc(C(=O)N2CCCN(c3cccnn3)CC2)c2ccccc21`: the cytotoxicity at 10 µM worked out at 4%.
As for `COCc1noc(C2(c3ccc(Cl)cc3)CCOCC2)n1`, the figure is 1.86%; as for `Cc1ccc(C2CCCN2CC(=O)N(CCC#N)c2ccccc2)cc1` (stereo not given), -6.89%.
As for `Cc1nc(C)n(CC2CCCCN2Cc2nc(-c3ccoc3)no2)n1` (stereo not given), the figure is 1.98%; as for `Cc1ccc(CNC2CCc3[nH]c(=O)ccc3C2)cc1C` (stereo not given), 0.354%; as for `Cc1cc(C)nc(C2CCN(C(=O)c3cncnc3C)C2)n1` (stereo not given), 5.16%.
The value for `Cc1noc(C)c1CN1CCC2(CC1)NC(=O)CC2c1ccncc1` (stereo not given) was 0.635%; that for `N#Cc1nccnc1N1CCC(C(O)c2cccs2)CC1` (stereo not given) was -38%.

Source of the values: ChEMBL document CHEMBL4513216, “Probing the Open Global Health Chemical Diversity Library for Multistage-Active Starting Points for Next-Generation Antimalarials” (ACS Infect Dis, 2020).
